Measured values reported in ChEMBL document CHEMBL2321820, “Discovery of HSD-621 as a Potential Agent for the Treatment of Type 2 Diabetes” (ACS Med Chem Lett, 2013).

Legend:
[1] = target: T1, Peroxisome proliferator-activated receptor gamma (Homo sapiens, UniProt P37231); test: Inhibition of PPARgamma (unknown origin)
T1 sequence (P37231 whole entry): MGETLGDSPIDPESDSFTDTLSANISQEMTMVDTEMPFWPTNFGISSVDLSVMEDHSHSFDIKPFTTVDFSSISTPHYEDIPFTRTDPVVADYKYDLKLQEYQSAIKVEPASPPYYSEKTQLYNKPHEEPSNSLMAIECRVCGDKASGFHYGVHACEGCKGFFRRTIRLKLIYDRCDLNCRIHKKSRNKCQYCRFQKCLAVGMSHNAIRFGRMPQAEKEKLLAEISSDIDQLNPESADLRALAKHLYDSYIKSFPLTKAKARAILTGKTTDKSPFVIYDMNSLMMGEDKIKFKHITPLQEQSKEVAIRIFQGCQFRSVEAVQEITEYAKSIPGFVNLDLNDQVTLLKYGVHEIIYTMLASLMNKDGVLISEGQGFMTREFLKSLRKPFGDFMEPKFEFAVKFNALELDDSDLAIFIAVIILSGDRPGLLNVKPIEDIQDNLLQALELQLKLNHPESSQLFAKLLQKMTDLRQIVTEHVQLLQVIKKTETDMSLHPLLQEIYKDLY

[2] = Clearance in Beagle dog at 2 mg/kg, iv; assay type: ADME, organism-based, Canis lupus familiaris; design: dose 2 mg/kg, route intravenous; details: in vivo
In short: (§1)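 Male dogs were given 2 mg/kg intravenously in 50% DMSO/50% PEG200.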

Mus musculus [3] = species on record: Mus musculus; test: Toxicity in C57B6 DIO mouse assessed as reduction of food intake at 0.3 mg/g of food after 31 days; assay type: organism-based; details: in vivo, po, 744 h
[4] = AUC in Sprague-Dawley rat at 10 mg/kg, po; assay type: ADME, organism-based; design: dose 10 mg/kg, route oral; details: plasma
In short: (§2)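 SD rats received 2 mg/kg iv in 50% DMSO/50% PEG200, or 10 mg/kg po in 2% Tween/0.5% methyl cellulose in water. PK parameters come from each route.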

[5] = Volume of distribution at steady state in Beagle dog at 2 mg/kg, iv; assay type: ADME, organism-based, Canis lupus familiaris; design: dose 2 mg/kg, route intravenous; details: in vivo, read-out: Vdss; in short: as §1
[6] = Tmax in Sprague-Dawley rat at 10 mg/kg, po; assay type: ADME, organism-based; design: dose 10 mg/kg, route oral; details: in vivo; in short: as §2
[7] = Clearance in Sprague-Dawley rat at 2 mg/kg, iv; assay type: ADME, organism-based; design: dose 2 mg/kg, route intravenous; details: in vivo; in short: as §2
[8] = target: T2, 11-beta-hydroxysteroid dehydrogenase 1 (Mus musculus, UniProt P50172); test: Inhibition of mouse 11beta-HSD1 expressed in CHO cells […] incubated for 30 mins prior to substrate addition measured after 120 mins by chemiluminescence assay; assay type: cell-based
T2 sequence (P50172 whole entry): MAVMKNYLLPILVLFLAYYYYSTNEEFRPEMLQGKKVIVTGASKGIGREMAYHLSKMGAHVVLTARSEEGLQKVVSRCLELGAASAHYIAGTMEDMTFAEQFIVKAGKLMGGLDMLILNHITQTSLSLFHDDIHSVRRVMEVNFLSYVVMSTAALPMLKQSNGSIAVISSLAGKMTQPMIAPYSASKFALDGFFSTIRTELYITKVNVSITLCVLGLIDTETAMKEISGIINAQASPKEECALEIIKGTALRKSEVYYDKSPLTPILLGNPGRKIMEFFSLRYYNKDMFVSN
In short: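 Cell-based assay run in duplicate. Compounds were tested as 11-point 2-fold dilutions, and IC50 was derived. Lower assay threshold was 10 nM.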

[9] = Tmax in Beagle dog at 5 mg/kg, po; details: in vivo
[10] = target: 11-beta-hydroxysteroid dehydrogenase 1 (Homo sapiens, UniProt P28845); test: Inhibition of human 11beta-HSD1 expressed in CHO cells using cortisone as substrate incubated for 30 mins prior to substrate addition measured after 120 mins by chemiluminescence assay
Sequence of 11-beta-hydroxysteroid dehydrogenase 1 (Homo sapiens, UniProt P28845) (P28845 whole entry): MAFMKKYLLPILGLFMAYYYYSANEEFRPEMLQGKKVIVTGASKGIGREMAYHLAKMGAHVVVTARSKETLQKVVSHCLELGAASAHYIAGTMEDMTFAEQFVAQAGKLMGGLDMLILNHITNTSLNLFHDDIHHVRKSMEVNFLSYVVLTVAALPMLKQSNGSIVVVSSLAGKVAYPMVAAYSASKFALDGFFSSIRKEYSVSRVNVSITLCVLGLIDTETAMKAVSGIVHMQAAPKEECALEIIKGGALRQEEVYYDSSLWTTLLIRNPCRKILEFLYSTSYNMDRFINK

[11] = target: T3, Peroxisome proliferator-activated receptor delta (Homo sapiens, UniProt Q03181); test: Inhibition of PPARbeta (unknown origin)
T3 sequence (Q03181 whole entry): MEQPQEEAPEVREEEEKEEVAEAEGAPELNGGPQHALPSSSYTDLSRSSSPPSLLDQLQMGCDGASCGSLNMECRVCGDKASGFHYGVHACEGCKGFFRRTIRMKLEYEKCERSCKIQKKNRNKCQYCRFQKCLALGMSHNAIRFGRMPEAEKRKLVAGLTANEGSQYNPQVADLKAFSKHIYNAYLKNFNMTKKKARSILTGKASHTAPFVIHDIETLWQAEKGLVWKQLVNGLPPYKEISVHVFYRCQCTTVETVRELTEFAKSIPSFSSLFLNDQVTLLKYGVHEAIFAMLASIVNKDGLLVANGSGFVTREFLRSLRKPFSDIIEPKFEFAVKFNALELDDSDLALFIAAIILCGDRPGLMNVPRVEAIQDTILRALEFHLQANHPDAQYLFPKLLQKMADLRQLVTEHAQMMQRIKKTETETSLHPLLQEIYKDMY

Canis familiaris = test: Toxicity in dog at 100 to 1000 mg/kg; assay type: organism-based, Canis lupus familiaris; design: dose 100-1000 mg/kg; details: in vivo
In short: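 Dogs were dosed at 100, 300 and 1000 mg/kg in a 14-day safety assessment and metabolism study.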

[12] = Half life in Sprague-Dawley rat at 10 mg/kg, po; assay type: ADME, organism-based; design: dose 10 mg/kg, route oral; details: in vivo; in short: as §2
Rattus norvegicus = test: Toxicity in rat at 200 to 2000 mg/kg; assay type: organism-based; design: dose 200-2000 mg/kg; details: in vivo
In short: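 14-day safety assessment and metabolism study in rats at 200, 600 and 2000 mg/kg.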

[13] = target: T2, 11-beta-hydroxysteroid dehydrogenase 1; test: Inhibition of mouse 11beta-HSD1 expressed in CHO cells […] incubated for 30 mins prior to substrate addition measured after 120 mins by chemiluminescence assay in presence of 10% human serum; assay type: cell-based
In short: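 Cell-based assay with 10% (v/v) human serum in the culture medium. Run in duplicate, with 11-point 2-fold dilutions giving the IC50. Lower threshold was 10 nM.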

[14] = target: T4, Peroxisome proliferator-activated receptor alpha (Homo sapiens, UniProt Q07869); test: Inhibition of PPARalpha (unknown origin)
T4 sequence (Q07869 whole entry): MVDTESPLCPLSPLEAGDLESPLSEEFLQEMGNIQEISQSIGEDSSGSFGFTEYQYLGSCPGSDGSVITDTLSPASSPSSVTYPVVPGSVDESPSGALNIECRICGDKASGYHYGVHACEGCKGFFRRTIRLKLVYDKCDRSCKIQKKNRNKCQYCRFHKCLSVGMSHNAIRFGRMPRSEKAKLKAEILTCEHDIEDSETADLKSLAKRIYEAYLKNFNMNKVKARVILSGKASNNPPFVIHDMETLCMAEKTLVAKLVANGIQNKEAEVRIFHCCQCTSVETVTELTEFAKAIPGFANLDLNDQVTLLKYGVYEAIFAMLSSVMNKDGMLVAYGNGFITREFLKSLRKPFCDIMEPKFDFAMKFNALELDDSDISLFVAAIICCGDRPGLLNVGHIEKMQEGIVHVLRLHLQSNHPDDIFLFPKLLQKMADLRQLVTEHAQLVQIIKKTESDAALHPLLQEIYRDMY

[15] = AUC in C57B6 mouse at 2 mg/kg, iv; assay type: ADME, organism-based; design: dose 2 mg/kg, route intravenous; details: plasma
In short: (§3)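 Male C57B6 mice. IV dose of 2 mg/kg in 50% DMSO/50% PEG200. Oral dose of 10 mg/kg in 2% Tween/0.5% methyl cellulose in water. Values are PK parameters from the iv and po arms.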

[16] = Oral bioavailability in Beagle dog at 5 mg/kg; details: in vivo
[17] = Tmax in C57B6 mouse at 10 mg/kg, po; assay type: ADME, organism-based; design: dose 10 mg/kg, route oral; details: in vivo; in short: as §3
[18] = Clearance in C57B6 mouse at 2 mg/kg, iv; assay type: ADME, organism-based; design: dose 2 mg/kg, route intravenous; details: in vivo; in short: as §3
Mus musculus [19] = test: Ex vivo inhibition of 11beta-HSD1 in C57B16 mouse epididymal fat assessed as conversion of [3H]-cortisone to [3H]-cortisol at 10 mg/kg, po after 5 hrs by HPLC analysis relative to vehicle-treated control; assay type: functional
In short: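 Mice were dosed orally at 10 mg/kg. Epididymal fat was collected 5 h after dosing for the ex vivo readout.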

[20] = Cmax in C57B6 mouse at 10 mg/kg, po; assay type: ADME, organism-based; design: dose 10 mg/kg, route oral; details: in vivo; in short: as §3

SMILES: C[C@@H]1CN(c2ccc(F)cc2C(F)(F)F)CCN1S(=O)(=O)c1ccc([C@@](O)(C(N)=O)C(F)(F)F)s1
- IC50 [1]: > 100000 nM
- clearance [2]: 1 mL/min/kg
- Activity (Mus musculus [3]): Non-toxic
- AUC [4]: 6540 ng·h/mL
- Vd [5]: 1.8 L/kg
- Tmax [6]: 1.8 h
- clearance [7]: 8 mL/min/kg
- IC50 [8]: 10 nM
- Tmax [9]: 2.8 h
- IC50 [10]: 10 nM
- IC50 [11]: > 100000 nM
- Activity (Canis familiaris): Non-toxic
- half-life [12]: 3.3 h
- Activity (Rattus norvegicus): Non-toxic
- IC50 [13]: 10 nM
- IC50 [14]: > 100000 nM
- AUC [15]: 3600 ng·h/mL
- bioavailability [16]: 54%
- Tmax [17]: 2 h
- clearance [18]: 9 mL/min/kg
- inhibition in vivo at 10 mg/kg (Mus musculus [19]): 75%
- Cmax [20]: 987 ng/mL
